Tested on: Fibroblast
Experiment: Multiplex assay against human fibroblast
Type: toxicity, cell-based
Outline: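 Live cells carried four stains from seeding: Hoechst33342, BioTracker Green Microtubule Cytoskeleton Dye, MitoTracker Red and Annexin V Alexa Fluor 680. They were imaged on a CQ1 microscope at 37°C and 5% CO2 after compound addition. Using CellPathfinder machine-learning gating, cells were split into Hoechst high-intensity objects or normal cells, normal cells into healthy, pyknosed or fragmented nuclei, and pyknosed cells into mitotic or apoptotic; tubulin, mitochondrial-mass and membrane-permeability phenotypes are per cents of healthy-nucleus cells.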

[1] = 12 h, 1 µM, compound concentration 1 uM, replicate 1
[2] = 12 h, 1 µM, compound concentration 1 uM, replicate 2
[3] = 12 h, 10 µM, compound concentration 10 uM, replicate 1
[4] = 12 h, 10 µM, compound concentration 10 uM, replicate 2
[5] = 24 h, 1 µM, compound concentration 1 uM, replicate 1
[6] = 24 h, 1 µM, compound concentration 1 uM, replicate 2
[7] = 24 h, 10 µM, compound concentration 10 uM, replicate 1
[8] = 24 h, 10 µM, compound concentration 10 uM, replicate 2
[9] = 48 h, 1 µM, compound concentration 1 uM, replicate 1
[10] = 48 h, 1 µM, compound concentration 1 uM, replicate 2
[11] = 48 h, 10 µM, compound concentration 10 uM, replicate 1
[12] = 48 h, 10 µM, compound concentration 10 uM, replicate 2

Cc1ccc2nc(NCCN)c3ncc(C)n3c2c1.O=C(O)C(F)(F)F.O=C(O)C(F)(F)F
Population Apoptotic (%) [1]: 78%
Population Fragmented Nuclei (%) [1]: 28%
Population Healthy Nuclei (%) [1]: 60%
Population Hoechst High Intensity Objects (%) [1]: 11%
Population Membrane Permeable-Phenotype (%) [1]: 5%
Population Mitochondria Different-Phenotype (%) [1]: 1%
Population Mitotic Cells (%) [1]: 21%
Population Normal (%) [1]: 88%
Population Tubulin-Different-Phenotype (%) [1]: 3%
Total Cell Count [1]: 243
Population Apoptotic (%) [2]: 50%
Population Fragmented Nuclei (%) [2]: 65%
Population Healthy Nuclei (%) [2]: 23%
Population Hoechst High Intensity Objects (%) [2]: 51%
Population Membrane Permeable-Phenotype (%) [2]: 11%
Population Mitochondria Different-Phenotype (%) [2]: 22%
Population Mitotic Cells (%) [2]: 50%
Population Normal (%) [2]: 48%
Population Pyknosed Nuclei (%) [2]: 10%
Population Tubulin-Different-Phenotype (%) [2]: 11%
Total Cell Count [2]: 78
Population Apoptotic (%) [3]: 76%
Population Fragmented Nuclei (%) [3]: 33%
Population Healthy Nuclei (%) [3]: 52%
Population Hoechst High Intensity Objects (%) [3]: 21%
Population Membrane Permeable-Phenotype (%) [3]: 5%
Population Mitochondria Different-Phenotype (%) [3]: 3%
Population Mitotic Cells (%) [3]: 23%
Population Normal (%) [3]: 78%
Population Pyknosed Nuclei (%) [3]: 13%
Population Tubulin-Different-Phenotype (%) [3]: 11%
Total Cell Count [3]: 309
Population Apoptotic (%) [4]: 66%
Population Fragmented Nuclei (%) [4]: 57%
Population Healthy Nuclei (%) [4]: 26%
Population Hoechst High Intensity Objects (%) [4]: 36%
Population Membrane Permeable-Phenotype (%) [4]: 6%
Population Mitochondria Different-Phenotype (%) [4]: 33%
Population Mitotic Cells (%) [4]: 33%
Population Normal (%) [4]: 63%
Population Pyknosed Nuclei (%) [4]: 15%
Population Tubulin-Different-Phenotype (%) [4]: 46%
Total Cell Count [4]: 90
Population Apoptotic (%) [5]: 64%
Population Fragmented Nuclei (%) [5]: 22%
Population Healthy Nuclei (%) [5]: 59%
Population Hoechst High Intensity Objects (%) [5]: 11%
Population Membrane Permeable-Phenotype (%) [5]: 4%
Population Mitochondria Different-Phenotype (%) [5]: 0%
Population Mitotic Cells (%) [5]: 35%
Population Normal (%) [5]: 88%
Population Pyknosed Nuclei (%) [5]: 17%
Population Tubulin-Different-Phenotype (%) [5]: 2%
Total Cell Count [5]: 253
Population Apoptotic (%) [6]: 66%
Population Fragmented Nuclei (%) [6]: 64%
Population Healthy Nuclei (%) [6]: 27%
Population Hoechst High Intensity Objects (%) [6]: 43%
Population Membrane Permeable-Phenotype (%) [6]: 0%
Population Mitochondria Different-Phenotype (%) [6]: 20%
Population Mitotic Cells (%) [6]: 33%
Population Normal (%) [6]: 56%
Population Pyknosed Nuclei (%) [6]: 8%
Population Tubulin-Different-Phenotype (%) [6]: 0%
Total Cell Count [6]: 65
Population Apoptotic (%) [7]: 81%
Population Fragmented Nuclei (%) [7]: 35%
Population Healthy Nuclei (%) [7]: 50%
Population Hoechst High Intensity Objects (%) [7]: 23%
Population Membrane Permeable-Phenotype (%) [7]: 5%
Population Mitochondria Different-Phenotype (%) [7]: 0%
Population Mitotic Cells (%) [7]: 18%
Population Normal (%) [7]: 76%
Population Pyknosed Nuclei (%) [7]: 13%
Population Tubulin-Different-Phenotype (%) [7]: 3%
Total Cell Count [7]: 370
Population Apoptotic (%) [8]: 77%
Population Fragmented Nuclei (%) [8]: 47%
Population Healthy Nuclei (%) [8]: 35%
Population Hoechst High Intensity Objects (%) [8]: 39%
Population Membrane Permeable-Phenotype (%) [8]: 15%
Population Mitochondria Different-Phenotype (%) [8]: 15%
Population Mitotic Cells (%) [8]: 22%
Population Normal (%) [8]: 60%
Population Pyknosed Nuclei (%) [8]: 16%
Population Tubulin-Different-Phenotype (%) [8]: 52%
Total Cell Count [8]: 88

O=C(Nc1ccc(Cl)cc1)Nc1cccc(-c2cccc(N3CCCC3)n2)c1
Population Apoptotic (%) [1]: 45%
Population Fragmented Nuclei (%) [1]: 32%
Population Healthy Nuclei (%) [1]: 41%
Population Hoechst High Intensity Objects (%) [1]: 18%
Population Membrane Permeable-Phenotype (%) [1]: 43%
Population Mitochondria Different-Phenotype (%) [1]: 5%
Population Mitotic Cells (%) [1]: 54%
Population Normal (%) [1]: 81%
Population Pyknosed Nuclei (%) [1]: 26%
Population Tubulin-Different-Phenotype (%) [1]: 35%
Total Cell Count [1]: 110
Population Apoptotic (%) [2]: 25%
Population Fragmented Nuclei (%) [2]: 17%
Population Healthy Nuclei (%) [2]: 76%
Population Hoechst High Intensity Objects (%) [2]: 7%
Population Membrane Permeable-Phenotype (%) [2]: 10%
Population Mitochondria Different-Phenotype (%) [2]: 8%
Population Mitotic Cells (%) [2]: 75%
Population Normal (%) [2]: 92%
Population Pyknosed Nuclei (%) [2]: 6%
Population Tubulin-Different-Phenotype (%) [2]: 12%
Total Cell Count [2]: 83
Population Apoptotic (%) [3]: 66%
Population Fragmented Nuclei (%) [3]: 21%
Population Healthy Nuclei (%) [3]: 23%
Population Hoechst High Intensity Objects (%) [3]: 35%
Population Membrane Permeable-Phenotype (%) [3]: 40%
Population Mitochondria Different-Phenotype (%) [3]: 0%
Population Mitotic Cells (%) [3]: 34%
Population Normal (%) [3]: 64%
Population Pyknosed Nuclei (%) [3]: 54%
Population Tubulin-Different-Phenotype (%) [3]: 54%
Total Cell Count [3]: 142
Population Apoptotic (%) [4]: 72%
Population Fragmented Nuclei (%) [4]: 3%
Population Healthy Nuclei (%) [4]: 78%
Population Hoechst High Intensity Objects (%) [4]: 7%
Population Membrane Permeable-Phenotype (%) [4]: 69%
Population Mitochondria Different-Phenotype (%) [4]: 7%
Population Mitotic Cells (%) [4]: 27%
Population Normal (%) [4]: 92%
Population Pyknosed Nuclei (%) [4]: 17%
Population Tubulin-Different-Phenotype (%) [4]: 74%
Total Cell Count [4]: 69
Population Apoptotic (%) [5]: 50%
Population Fragmented Nuclei (%) [5]: 31%
Population Healthy Nuclei (%) [5]: 52%
Population Hoechst High Intensity Objects (%) [5]: 13%
Population Membrane Permeable-Phenotype (%) [5]: 23%
Population Mitochondria Different-Phenotype (%) [5]: 0%
Population Mitotic Cells (%) [5]: 50%
Population Normal (%) [5]: 86%
Population Pyknosed Nuclei (%) [5]: 15%
Population Tubulin-Different-Phenotype (%) [5]: 42%
Total Cell Count [5]: 103
Population Apoptotic (%) [6]: 20%
Population Fragmented Nuclei (%) [6]: 18%
Population Healthy Nuclei (%) [6]: 75%
Population Hoechst High Intensity Objects (%) [6]: 6%
Population Membrane Permeable-Phenotype (%) [6]: 7%
Population Mitochondria Different-Phenotype (%) [6]: 3%
Population Mitotic Cells (%) [6]: 80%
Population Normal (%) [6]: 93%
Population Pyknosed Nuclei (%) [6]: 6%
Population Tubulin-Different-Phenotype (%) [6]: 12%
Total Cell Count [6]: 94
Population Apoptotic (%) [7]: 91%
Population Fragmented Nuclei (%) [7]: 17%
Population Healthy Nuclei (%) [7]: 24%
Population Hoechst High Intensity Objects (%) [7]: 31%
Population Membrane Permeable-Phenotype (%) [7]: 45%
Population Mitochondria Different-Phenotype (%) [7]: 33%
Population Mitotic Cells (%) [7]: 8%
Population Normal (%) [7]: 68%
Population Pyknosed Nuclei (%) [7]: 58%
Population Tubulin-Different-Phenotype (%) [7]: 50%
Total Cell Count [7]: 145
Population Apoptotic (%) [8]: 72%
Population Fragmented Nuclei (%) [8]: 13%
Population Healthy Nuclei (%) [8]: 54%
Population Hoechst High Intensity Objects (%) [8]: 25%
Population Membrane Permeable-Phenotype (%) [8]: 46%
Population Mitochondria Different-Phenotype (%) [8]: 15%
Population Mitotic Cells (%) [8]: 27%
Population Normal (%) [8]: 74%
Population Pyknosed Nuclei (%) [8]: 31%
Population Tubulin-Different-Phenotype (%) [8]: 46%
Total Cell Count [8]: 81
Population Apoptotic (%) [9]: 55%
Population Fragmented Nuclei (%) [9]: 40%
Population Healthy Nuclei (%) [9]: 51%
Population Hoechst High Intensity Objects (%) [9]: 14%
Population Membrane Permeable-Phenotype (%) [9]: 33%
Population Mitochondria Different-Phenotype (%) [9]: 1%
Population Mitotic Cells (%) [9]: 44%
Population Normal (%) [9]: 85%
Population Pyknosed Nuclei (%) [9]: 7%
Population Tubulin-Different-Phenotype (%) [9]: 28%
Total Cell Count [9]: 135
Population Apoptotic (%) [10]: 0%
Population Fragmented Nuclei (%) [10]: 28%
Population Healthy Nuclei (%) [10]: 70%
Population Hoechst High Intensity Objects (%) [10]: 12%
Population Membrane Permeable-Phenotype (%) [10]: 22%
Population Mitotic Cells (%) [10]: 100%
Population Normal (%) [10]: 87%
Population Pyknosed Nuclei (%) [10]: 1%
Population Tubulin-Different-Phenotype (%) [10]: 34%
Total Cell Count [10]: 107
Population Apoptotic (%) [11]: 94%
Population Fragmented Nuclei (%) [11]: 19%
Population Healthy Nuclei (%) [11]: 17%
Population Hoechst High Intensity Objects (%) [11]: 45%
Population Membrane Permeable-Phenotype (%) [11]: 35%
Population Mitochondria Different-Phenotype (%) [11]: 28%
Population Mitotic Cells (%) [11]: 5%
Population Normal (%) [11]: 54%
Population Pyknosed Nuclei (%) [11]: 63%
Population Tubulin-Different-Phenotype (%) [11]: 50%
Total Cell Count [11]: 151
Population Apoptotic (%) [12]: 95%
Population Fragmented Nuclei (%) [12]: 16%
Population Healthy Nuclei (%) [12]: 9%
Population Hoechst High Intensity Objects (%) [12]: 63%
Population Membrane Permeable-Phenotype (%) [12]: 27%
Population Mitochondria Different-Phenotype (%) [12]: 18%
Population Mitotic Cells (%) [12]: 4%
Population Normal (%) [12]: 36%
Population Pyknosed Nuclei (%) [12]: 73%
Population Tubulin-Different-Phenotype (%) [12]: 36%
Total Cell Count [12]: 325

Source: ChEMBL document CHEMBL4689842, “EUbOPEN Chemogenomics Library wave 1” (2021)
